Screens: PubChem, several laboratories
A selection: hits, their analogues and other compounds. The true share with any hit is near 4.6%.
Wee1 stabilizer = Wee1 degradation inhibitors, primary screen, cell-based, HeLa, Wee1K328M-luciferase, luminescence. Wee1-like protein kinase (Homo sapiens), P30291. HeLa Luc-Wee1K328M stability; 100% = proteasome inhibitor MG132 effect. reporter increase, % at 5 µM. 1.2% of 220,000 active. AID 1321, 2008;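 active = activation above the mean of all tested compounds plus 3 SD, set per screening run, cut at about 8.8% in these data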;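 note: cells exposed to compound for 20 h before luminescence read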
NF-kB neuron act = activators of NF-kB expression in neurons, primary screen, cell-based, HTS | fold change at 12.5 µM | 1.6% of 190,000 active | human neuronal cells, NF-kB reporter expression; active compounds read high; in the data active = fold change above about 3.3
APP 5'UTR act = activators of APP 5'UTR luciferase reporter, primary screen, SH-SY5Y cells; activation, % at 2 µM; 1% of 190,000 active; AID 1276, 2008; SH-SY5Y APP 5'UTR luciferase reporter, luminescence; zero percent = DMSO vehicle wells;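 active = activation above a set limit, based on mean plus 3 SD of controls, cut at about 140% in these data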
p97 inhibitor = inhibitors of human p97 ATPase, primary screen, biochemical; Transitional endoplasmic reticulum ATPase (Homo sapiens), P55072; 0.42% of 220,000 active; inhibition, % at 8 µM; recombinant p97 ATPase, Kinase-Glo ATP luminescence, 3 h; in the data active = inhibition above about 15%
STAT1 act = STAT1 signaling activators, primary screen, cell-based, HTS, luciferase reporter. activation (% of control), % at 5.5 µM. NIH 3T3 STAT1-luciferase reporter, IFN-gamma, luminescence; 100% = IFN-gamma alone, no compound. 2.6% of 200,000 active;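 active = activation above the screen-wide mean activation plus 3 SD, cut at about 130% in these data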
Mdm2 ligase inh = MDM2-luciferase reporter signal enhancers, primary screen, MDM2 E3 ligase inhibitor project, cell-based, luminescence, 1536-well; 0.11% of 210,000 active; signal enhancement, % at 5 µM; E3 ubiquitin-protein ligase Mdm2 (Homo sapiens), Q00987; AID 1230, 2008; cell-based MDM2 ubiquitination luciferase reporter, 2 h; 0 = plate control, 100 = twice control, blank-subtracted;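 active = signal enhancement of 30% or more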;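 note: luminescence tracks abundance of the self-degrading MDM2-luciferase fusion protein; higher signal means inhibition of MDM2 E3 ligase activity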
Target sequence (Q00987 whole entry, looked up, the tested form may be a part): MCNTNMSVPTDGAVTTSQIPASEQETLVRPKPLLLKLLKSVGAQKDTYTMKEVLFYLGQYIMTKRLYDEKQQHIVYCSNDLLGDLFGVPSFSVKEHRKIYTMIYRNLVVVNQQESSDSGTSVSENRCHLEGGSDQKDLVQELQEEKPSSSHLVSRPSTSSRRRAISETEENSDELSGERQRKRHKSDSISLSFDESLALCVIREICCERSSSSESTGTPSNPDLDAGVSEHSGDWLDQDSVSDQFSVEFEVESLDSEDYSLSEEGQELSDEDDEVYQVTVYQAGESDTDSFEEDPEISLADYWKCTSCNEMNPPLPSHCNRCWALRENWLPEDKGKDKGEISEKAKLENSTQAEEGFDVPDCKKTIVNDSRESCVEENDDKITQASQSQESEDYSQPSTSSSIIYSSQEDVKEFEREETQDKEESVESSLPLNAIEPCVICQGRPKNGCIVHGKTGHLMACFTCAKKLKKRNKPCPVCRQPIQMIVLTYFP
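Test system: mammalian cells stably expressing self-ubiquitinating, self-degrading MDM2 E3–luciferase fusion; Amount: 2000 cells in each well; Medium: DMEM; Schedule: 4 h settle plus 2 h compound, 37 °C; Technique: SteadyLite luciferase luminescence after 15 min room-temperature reagent incubation; Benchmarks: plate control and blank wells.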
Large screens that a line does not name were inactive.

COc1ccc(CCNC(=O)Cn2c([N+](=O)[O-])cnc2C)cc1OC	Wee1 stabilizer 10.8
N#Cc1ccccc1S(=O)c1ccccc1C(=O)Nc1ccccc1 (stereo not drawn)	none
O=C(CSc1nnc(Cn2c(=O)sc3ccccc32)n1-c1ccccc1)Nc1nccs1	p97 inhibitor 15.5
COc1cccc2cc(C(=O)c3ccccc3)oc12	STAT1 act 137
Cc1ccc(Nc2n[nH]c(C)c2[N+](=O)[O-])cc1	STAT1 act 146.9
Fc1ccc(-c2ncc3ccccn23)cc1	none
CCC(c1nnc(SCC(=O)Nc2cccnc2Cl)n1-c1ccccc1)N(C)C (stereo not drawn)	none
Cc1sc(NC(=O)Nc2ccccc2)c(C(N)=O)c1C	STAT1 act 139.1
Cc1ccc(NC(=O)COC(=O)Cc2ccsc2)cc1S(=O)(=O)N1CCOCC1	none
COc1cccc(C(=O)/C=C/Nc2ccc(S(=O)(=O)Nc3nc(C)cc(C)n3)cc2)c1	none
Cc1ccc(CNS(=O)(=O)c2ccc3c(c2)n(C)c(=O)c(=O)n3C)cc1	Wee1 stabilizer 10
CN(C)c1ccc(-n2cc3c(=O)n(C)c(=O)n(C)c3c2)cc1	STAT1 act 134
Cc1cccc(OCCCC(=O)Nc2ccc(N(C)C)cc2)c1	STAT1 act 145.2
Brc1cccc(-c2n[nH]c(-c3ccccc3)n2)c1	NF-kB neuron act 3.9, STAT1 act 138
C/C(=N\NC(=O)c1c(C)nc2ccccn12)c1ccco1	STAT1 act 134
O=C(NC(=S)NC1CCCCCC1)c1cncc(Br)c1	STAT1 act 141
CC(=O)c1ccc(NC(=O)/C(=C\c2ccccc2)NC(=O)/C=C/c2ccccc2)cc1	none
O=C(/C=C/Nc1ccc(F)c(Cl)c1)c1ccco1	STAT1 act 150
Cc1ccnc(NC(=S)NC(=O)c2ccco2)c1	NF-kB neuron act 4.7, APP 5'UTR act 149, STAT1 act 130
COc1cc(C(=O)NNC(=S)Nc2ccc(S(N)(=O)=O)cc2)cc(OC)c1OC	none
Cc1cccc(C(=O)Nc2sc(-c3ccccc3)cc2C(=O)O)c1	none (no result: NF-kB neuron act, APP 5'UTR act, STAT1 act)
CC(=O)C1=C(O)C(=O)N(c2ccc(Br)cn2)C1c1ccc(F)cc1 (stereo not drawn)	Wee1 stabilizer 11
CCC(CO)NCC#Cc1ccccc1 (stereo not drawn)	none
CCCc1nn2c(N)c(/C=C3\C=Nc4ccccc43)c(=O)nc2s1	none
O=C(Cc1ccccc1[N+](=O)[O-])NCc1ccc(Cl)cc1Cl	Wee1 stabilizer 9.4, NF-kB neuron act 4.4, STAT1 act 131
O=C(CNC(=O)c1ccc(F)cc1)Nc1ccccc1C(F)(F)F	none (no result: NF-kB neuron act, APP 5'UTR act, STAT1 act, Mdm2 ligase inh)
O=C(NCC1COc2ccccc2O1)c1cn(Cc2ccc(F)cc2)nn1 (stereo not drawn)	none
CC1CCN(S(=O)(=O)c2ccc(S(=O)(=O)N3CCC4(CC3)OCCO4)cc2)CC1	none
Cc1ccc(/C=N/c2sc3c(c2C(N)=O)CCCC3)o1	STAT1 act 146.0
COc1ccc(OCC(=O)Nc2ccc3c(c2)nc(CCN2CCOCC2)n3C)cc1	Wee1 stabilizer 9.1
CCC1COC(c2cccn2Cc2ccccc2Cl)=N1 (stereo not drawn)	none
COC(=O)c1c(NC(=O)c2ccccc2)sc2c1CC(C)(C)OC2	Wee1 stabilizer 9.4
O=C(/C=C/N1CCOCC1)c1cc2ccccc2o1	none
O=C(Nc1ccc(N2CCCC2)cc1)c1cccc(F)c1	APP 5'UTR act 230.4
COc1ccc(C2=NN3C(C2)c2ccccc2OC32C(=O)N(C)c3ccccc32)cc1 (stereo not drawn)	NF-kB neuron act 6, APP 5'UTR act 187
Cc1nc2ccccc2nc(C)c1=NO	STAT1 act 138
O=C(c1sc2cccc(F)c2c1Cl)N1CCN(c2ncccn2)CC1	none
O=C(/C=C/Nc1ccc(Br)cc1F)c1ccco1	NF-kB neuron act 4.7
COc1ccc2cc(C(=O)C3CCCN(C(=O)c4cc5nc(C)cc(C)n5n4)C3)ccc2c1 (stereo not drawn)	none
Cc1ccc(S(=O)(=O)Nc2ccc(Cl)cc2)cc1NC(=O)c1cc2c(s1)CCCC2	none
O=C(NNC1=NCCCCC1)Nc1cccc(Cl)c1	STAT1 act 136
C=CCN(CC=C)CCOc1cccc(Oc2ccccc2)c1	none
S=C1NCN(CCc2ccccc2)CN1Cc1ccccc1	Wee1 stabilizer 9.6 (no result: NF-kB neuron act, APP 5'UTR act, STAT1 act)
COc1ccccc1NC(=O)c1oc2ccccc2c1NC(=O)c1cc(OC)c(OC)c(OC)c1	none (no result: NF-kB neuron act, Mdm2 ligase inh)
CCCCCOc1ccc(OC(=O)c2ccncc2)cc1	NF-kB neuron act 3.8
CCCCn1c(=O)nc2n(-c3ccccc3C)c3ccccc3cc-2c1=O	none
O=C(NCCC1=CCCCC1)c1ccc(CN2CCOCC2)cc1	STAT1 act 134.5
COC(=O)c1sccc1NC(=O)CSCCc1ccccn1	none
CC1=NN(c2ccccc2)C(=O)C1N=Nc1ccc(C)cc1 (stereo not drawn)	none
COc1ccc(/C(C)=N/Nc2nc3ccccc3n3cnnc23)cc1OC	none (no result: NF-kB neuron act, APP 5'UTR act, STAT1 act)
COc1ccc(C2=C(N)c3ccccc3C2=O)cc1	STAT1 act 133
Cn1c(NC(=O)CCC2CCCCC2)cc(=O)n(C)c1=O	NF-kB neuron act 3.8, STAT1 act 148
O=C(COC(=O)c1c[nH]c(=O)[nH]c1=O)Nc1ccccc1Br	none (no result: NF-kB neuron act, APP 5'UTR act, STAT1 act)
O=c1[nH]c(Nc2nc3ccccc3o2)nc2c1CCCC2	APP 5'UTR act 170
O=c1c2c(nc3cc(-c4ccccc4)[nH]n13)CCS2	NF-kB neuron act 7.74
O=C(CCSc1ccc(Cl)cc1)Nc1cccnc1	NF-kB neuron act 7.7
CN(CCCC1CCCC1)C(=O)CCc1nnc(-c2ccccc2)o1	STAT1 act 148
COc1cc2nc(CN(C)Cc3ccc(OC)c(OC)c3OC)[nH]c(=O)c2cc1OC	none
COc1cccc(NC(=S)N(CCN(C)C)C(C)c2ccncc2)c1 (stereo not drawn)	none (no result: NF-kB neuron act, APP 5'UTR act, STAT1 act, Mdm2 ligase inh)
COc1cccc(CSc2nc3ccccc3[nH]2)c1	Wee1 stabilizer 9.0, NF-kB neuron act 4
Clc1ccc(OCc2cn3ccccc3n2)c2ncccc12	Wee1 stabilizer 9.9, STAT1 act 144.7
Cc1cc(/C=C(\C#N)c2nnc(N3CCOCC3)n2-c2ccccc2)c(C)n1-c1ccccc1	Wee1 stabilizer 10 (no result: Mdm2 ligase inh)
CCNC(=S)Nc1cccc(F)c1C	none
CC(/C=N/NC(=O)c1nn(C)c(C)c1Br)=C\c1ccccc1	STAT1 act 132
COc1ccc(CCC(=O)Nc2ccccc2C(F)(F)F)cc1	none
CC(C)(C)c1ccc(C(=O)Nc2ccccc2Cl)cc1	NF-kB neuron act 4.8, APP 5'UTR act 201
